Experiment [1] can be described thus: Cytotoxicity against p53-deficient human Hep3B cells after 48 hrs by SRB assay. The format is functional, cell-based, Hep 3B2. The procedure, abridged: (§1)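 Cell lines came from CCRC, Taiwan. Cells were seeded at about 5 × 10^3 per well and left overnight. They were then given serum-free medium containing 0-10 μM compound (0.08-10 μM serial dilutions) for 48 h at 37 °C. Cells were fixed with TCA (10% final), stained with SRB (0.4% final), and the dye was dissolved in 10 mM Tris with A515 read. IC50 was taken from a fitted log concentration-response curve.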

For a further experiment, the system named is PC-3. Put plainly: Cytotoxicity against p53-deficient human PC3 cells after 48 hrs by SRB assay. The format is functional, cell-based. To be noted: PC-3, 48 h. The procedure, abridged:
as §1

Another experiment deals with MCF7. Put plainly: Cytotoxicity against estrogen receptor-positive human MCF7 cells expressing wild type p53 after 48 hrs by SRB assay. The format is functional, cell-based. To be noted: MCF7, 48 h. In outline:
as §1

For a further experiment, the system named is A2780. The experiment can be described thus: Cytotoxicity against human A2780 cells after 48 hrs by MTT assay. Type of experiment: functional, cell-based. As to conditions: A2780, 48 h.
Another experiment has as its system A549. The experiment can be described thus: Cytotoxicity against human A549 cells expressing wild type p53 after 48 hrs by SRB assay. As to conditions: A549, 48 h. The format is functional, cell-based. In outline:
as §1

A further experiment has as its system U-937. The experiment can be described thus: Cytotoxicity against human U937 cells expressing p53 mutant after 48 hrs by SRB assay. As to conditions: U-937, 48 h. The format is functional, cell-based.
Another experiment relates to AGS. The experiment can be described thus: Cytotoxicity against human AGS cells expressing wild type p53 after 48 hrs by SRB assay. Type of experiment: functional, cell-based. The procedure, abridged: as §1
For a further experiment, the system named is KB. Put plainly: Cytotoxicity against human KB cells after 48 hrs by MTT assay. Type of experiment: functional, cell-based.
The next experiment deals with HT-29. The experiment can be described thus: Cytotoxicity against human HT-29 cells expressing p53 mutant after 48 hrs by SRB assay. Type of experiment: functional, cell-based. To be noted: HT-29, 48 h. The procedure, abridged:
as §1

Another experiment concerns HepG2. Put plainly: Cytotoxicity against human HepG2 cells expressing wild type p53 after 48 hrs by SRB assay. The format is functional, cell-based. To be noted: HepG2, 48 h. The procedure, abridged: as §1
Another experiment relates to K562. Put plainly: Cytotoxicity against p53-deficient human K562 cells after 48 hrs by SRB assay. Type of experiment: functional, cell-based. As to conditions: K562, 48 h.
Another experiment relates to Bel-7402. The experiment can be described thus: Cytotoxicity against human Bel7402 cells after 48 hrs by MTT assay. The format is functional, cell-based. To be noted: Bel-7402, 48 h.
For another experiment, the system named is THP-1. The experiment can be described thus: Cytotoxicity against human THP1 cells expressing p53 mutant after 48 hrs by SRB assay. The format is functional, cell-based. To be noted: THP-1, 48 h.
The nature of experiment [2]: Cytotoxicity against estrogen receptor-negative human […] cells expressing p53 mutant after 48 hrs by SRB assay. The format is functional, cell-based. The procedure, abridged:
as §1

The subject of the next experiment is HeLa. Put plainly: Cytotoxicity against p53-deficient human HeLa cells after 48 hrs by SRB assay. The format is functional, cell-based. In outline: as §1

pIC50: −log10 of the molar value. Some results are limits rather than exact numbers.

As to `CCn1cc(-c2nc3ccccc3[nH]2)c(=O)c2cc(F)c(N3CCNCC3)cc21`, the GI50 is over 10 µM in experiment [1]; over 10 µM in the experiment on PC-3; over 10 µM in the experiment on MCF7; 0.6 µM in the experiment with A549; 9.5 µM in the experiment with AGS; over 10 µM with HT-29. Besides, the GI50 (with HepG2; in experiment [2]; with HeLa) was over 10 µM each time. In addition, the negative-log IC50 (pIC50) was under 5.00 in experiment [1]; under 5.00 with PC-3; under 5.00 in the experiment on MCF7; 6.10 in the experiment with A2780; 5.33 with A549; under 5.00 in the experiment on U-937. The pIC50 was under 5.00 in the experiment on AGS; 4.98 with KB; under 5.00 with HT-29; under 5.00 in the experiment with HepG2; under 5.00 in the experiment with K562; 4.56 with Bel-7402. In addition, the pIC50 (in the experiment with THP-1; in experiment [2]; in the experiment on HeLa) was under 5.00 throughout.

As for `CCn1cc(-c2nc3ccc(N)cc3[nH]2)c(=O)c2cc(F)c(N3CCNCC3)cc21`, the GI50 in experiment [1] was over 10 µM; with PC-3, over 10 µM; in the experiment on MCF7, over 10 µM; in the experiment with A549, over 10 µM; in the experiment on AGS, 7.8 µM; in the experiment on HT-29, over 10 µM. The GI50 (with HepG2; in experiment [2]; in the experiment on HeLa) was over 10 µM throughout. The negative-log IC50 (pIC50) in [1] was under 5.00; in the experiment with PC-3, under 5.00; in the experiment with MCF7, under 5.00; with A2780, 4.29; in the experiment on A549, under 5.00; with U-937 it was under 5.00. For the same molecule, the negative-log IC50 (pIC50) in the experiment on AGS is 5.00; in the experiment with KB it was 4.45; with HT-29 it was under 5.00; with HepG2, under 5.00; in the experiment with K562, under 5.00; in the experiment on Bel-7402, 4.04. Moreover, the figures for the negative logarithm of the IC50 (pIC50) (in the experiment on THP-1; in experiment [2]; in the experiment on HeLa) were 5.00, under 5.00 and under 5.00, respectively.

Consider `CCn1cc(-c2nc3ccc([N+](=O)[O-])cc3[nH]2)c(=O)c2cc(F)c(N3CCNC(C)C3)c(F)c21` (stereo not drawn), for which the 50% growth inhibitory concentration (GI50) in experiment [1] amounted to 1.6 µM; in the experiment on PC-3, 7.9 µM; in the experiment on MCF7 it was 2.6 µM; with A549 it was 0.6 µM; in the experiment with AGS, 2.6 µM; with HT-29, 4.2 µM. The concentration for 50% growth inhibition (GI50) worked out at 1.5 µM in the experiment on HepG2, 1.8 µM in experiment [2] and 1.4 µM in the experiment on HeLa. Besides, the pIC50 in experiment [1] is 5.26; in the experiment on PC-3 it was 5.02; in the experiment on MCF7, 5.31; in the experiment with A2780 it was 5.64; with A549, 5.62; in the experiment with U-937, under 5.00. In addition, the pIC50 in the experiment on AGS was 5.09; with KB it was 5.64; in the experiment with HT-29, 5.12; in the experiment with HepG2 it was 5.38; in the experiment on K562, 5.33; with Bel-7402 it was 5.96. The values for the negative-log IC50 (pIC50) (in the experiment on THP-1; in [2]; in the experiment on HeLa) were 5.11, 5.26 and 5.62, respectively.

With `CCn1cc(-c2nc3ccc([N+](=O)[O-])cc3s2)c(=O)c2cc(F)c(N3CCN(C)CC3)cc21`, the GI50 in experiment [1] was over 10 µM; in the experiment with PC-3, 5.5 µM; with MCF7, over 10 µM; in the experiment with A549, 4.7 µM; with AGS, 2.6 µM; in the experiment with HT-29, over 10 µM. Besides, the GI50 (with HepG2; in [2]; with HeLa) was over 10 µM in each case. The pIC50 is under 5.00 in experiment [1]; 5.12 in the experiment on PC-3; under 5.00 with MCF7; 5.37 in the experiment on A2780; 5.00 in the experiment on A549; under 5.00 with U-937. Moreover, the pIC50 was 5.35 in the experiment on AGS; 5.24 in the experiment with KB; under 5.00 in the experiment with HT-29; under 5.00 with HepG2; under 5.00 in the experiment on K562; 5.11 in the experiment with Bel-7402. Further, the pIC50 (in the experiment with THP-1; in experiment [2]; in the experiment on HeLa) was under 5.00 each time.

Regarding `CCn1cc(-c2nc3ccc(N)cc3[nH]2)c(=O)c2cc(F)c(N3CCNCC3)nc21`, the concentration for 50% growth inhibition (GI50) was over 10 µM in [1]; over 10 µM with PC-3; over 10 µM in the experiment with MCF7; 0.5 µM in the experiment on A549; 6.7 µM with AGS; over 10 µM in the experiment on HT-29. The GI50 (with HepG2; in experiment [2]; with HeLa) was over 10 µM throughout. Further, the pIC50 is under 5.00 in [1]; under 5.00 with PC-3; under 5.00 with MCF7; 4.37 in the experiment on A2780; under 5.00 in the experiment with A549; under 5.00 in the experiment on U-937. Further, the negative logarithm of the IC50 (pIC50) is 5.04 with AGS; 4.52 with KB; under 5.00 with HT-29; under 5.00 in the experiment with HepG2; under 5.00 in the experiment with K562; 4.03 with Bel-7402. Also, the results for the negative-log IC50 (pIC50) (with THP-1; in experiment [2]; in the experiment with HeLa) were 5.09, under 5.00 and under 5.00, respectively.

Regarding `CCn1cc(-c2nc3ccc(Cl)cc3[nH]2)c(=O)c2cc(F)c(N3CCNCC3)cc21`, the GI50 in experiment [1] was determined as 0.9 µM; in the experiment with PC-3, 3.3 µM; in the experiment with MCF7, 4.2 µM; in the experiment on A549, 1 µM; with AGS it was 4.5 µM; in the experiment on HT-29 it was 1.8 µM. Moreover, the GI50 in the experiment on HepG2 came out at 1.8 µM; in [2], 0.9 µM; in the experiment with HeLa, 1.2 µM. Moreover, the pIC50 in experiment [1] was 5.64; in the experiment with PC-3, 5.32; with MCF7, 5.35; in the experiment on A2780 it was 5.31; with A549, 6.30; in the experiment with U-937 it was 5.38. For the same molecule, the pIC50 in the experiment with AGS is 6.00; with KB, 5.80; in the experiment on HT-29, 5.33; with HepG2, 5.43; in the experiment with K562 it was 5.57; with Bel-7402 it was 5.55. The pIC50 in the experiment with THP-1 was 5.55; in experiment [2], 5.64; in the experiment on HeLa, 5.38.

Regarding `CCn1cc(-c2nc3ccc([N+](=O)[O-])cc3s2)c(=O)c2cc(F)c(N3CCNC(C)C3)c(F)c21` (stereo not drawn), the GI50 in experiment [1] is 0.6 µM; in the experiment with PC-3, 2.7 µM; with MCF7, over 10 µM; in the experiment on A549, 1.5 µM; in the experiment on AGS it was 3.3 µM; in the experiment on HT-29 it was 1 µM. The values for the GI50 (in the experiment on HepG2; in experiment [2]; with HeLa) were 0.9 µM, 2.3 µM and 1.7 µM, respectively. Besides, the negative-log IC50 (pIC50) in experiment [1] is 5.85; in the experiment with PC-3 it was 5.00; with MCF7, under 5.00; in the experiment on A2780 it was 5.48; in the experiment with A549 it was 5.15; in the experiment on U-937 it was under 5.00. Moreover, the pIC50 in the experiment on AGS is 5.27; in the experiment with KB it was 5.33; in the experiment on HT-29, 5.30; in the experiment on HepG2, 5.44; with K562, under 5.00; in the experiment on Bel-7402, 5.39. For the same molecule, the pIC50 with THP-1 is under 5.00; in [2], 5.13; with HeLa, 5.00.

Source of the values: ChEMBL document CHEMBL1153527, “Discovery of a novel series of quinolone and naphthyridine derivatives as potential topoisomerase I inhibitors by scaffold modification” (J Med Chem, 2009).
